Experiments:
[1] = Selectivity ratio of km for bovine eNOS to km for mouse iNOS by Michaelis-Menten equation analysis
[2] = Selectivity ratio of km rat nNOS to km mouse iNOS by Michaelis-Menten equation analysis
[3] = target: T1, Nitric oxide synthase 3 (Bos taurus) (UniProt P29473); experiment: Inhibition of bovine eNOS assessed as nitric oxide-mediated oxidation of haemoglobin-A0 at 300 uM using L-arginine by haemoglobin capture assay
T1 sequence (whole entry): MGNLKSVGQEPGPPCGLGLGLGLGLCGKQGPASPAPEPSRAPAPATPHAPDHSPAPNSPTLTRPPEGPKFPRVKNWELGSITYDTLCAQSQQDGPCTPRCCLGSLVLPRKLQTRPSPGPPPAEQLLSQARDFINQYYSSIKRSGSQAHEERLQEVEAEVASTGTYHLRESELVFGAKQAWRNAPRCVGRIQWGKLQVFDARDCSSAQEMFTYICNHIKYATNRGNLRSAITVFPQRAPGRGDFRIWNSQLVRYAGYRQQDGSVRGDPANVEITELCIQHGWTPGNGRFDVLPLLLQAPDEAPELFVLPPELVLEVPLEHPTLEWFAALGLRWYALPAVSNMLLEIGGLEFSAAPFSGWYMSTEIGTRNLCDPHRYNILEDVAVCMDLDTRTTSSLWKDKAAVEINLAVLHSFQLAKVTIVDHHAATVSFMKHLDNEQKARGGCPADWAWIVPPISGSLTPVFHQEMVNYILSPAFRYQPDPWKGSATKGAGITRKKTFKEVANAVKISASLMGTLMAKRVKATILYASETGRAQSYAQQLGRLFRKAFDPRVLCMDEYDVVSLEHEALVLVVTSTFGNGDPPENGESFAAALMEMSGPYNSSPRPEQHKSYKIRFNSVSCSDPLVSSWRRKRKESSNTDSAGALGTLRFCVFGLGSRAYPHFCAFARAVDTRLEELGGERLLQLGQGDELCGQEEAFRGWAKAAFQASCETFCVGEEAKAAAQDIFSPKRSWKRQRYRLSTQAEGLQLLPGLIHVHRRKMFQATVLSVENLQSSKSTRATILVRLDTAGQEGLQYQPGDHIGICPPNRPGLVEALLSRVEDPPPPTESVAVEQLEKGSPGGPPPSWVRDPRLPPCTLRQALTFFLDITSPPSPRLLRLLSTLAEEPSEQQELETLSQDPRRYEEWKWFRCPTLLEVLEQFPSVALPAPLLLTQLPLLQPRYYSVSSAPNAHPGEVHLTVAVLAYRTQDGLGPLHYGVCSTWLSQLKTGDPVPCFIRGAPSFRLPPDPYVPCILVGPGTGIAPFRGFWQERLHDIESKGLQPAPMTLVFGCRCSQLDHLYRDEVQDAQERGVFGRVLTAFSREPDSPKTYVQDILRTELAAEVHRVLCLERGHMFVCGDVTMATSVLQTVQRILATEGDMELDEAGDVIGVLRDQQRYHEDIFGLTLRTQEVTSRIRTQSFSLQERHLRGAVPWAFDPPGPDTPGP
Procedure, shortened: (§1)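 For eNOS (bovine) and nNOS (rat), inhibition was tested as the effect of compound on L-arginine turnover, by hemoglobin capture at 30 °C. Buffer was 100 mM HEPES (pH 7.5) with 1.0 mM CaCl₂, 600 unit/mL calmodulin, NADPH, 0.125 mg/mL ferrous hemoglobin-A₀ and H₄B. Reactions were started with enzyme, and hemoglobin-A₀ oxidation was read at 401 nm.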

[4] = target: T2, Nitric oxide synthase, inducible (Mus musculus) (UniProt P29477); experiment: Inhibition of mouse iNOS assessed as nitric oxide-mediated oxidation of haemoglobin-A0 at 300 uM using L-arginine by haemoglobin capture assay
T2 sequence (whole entry): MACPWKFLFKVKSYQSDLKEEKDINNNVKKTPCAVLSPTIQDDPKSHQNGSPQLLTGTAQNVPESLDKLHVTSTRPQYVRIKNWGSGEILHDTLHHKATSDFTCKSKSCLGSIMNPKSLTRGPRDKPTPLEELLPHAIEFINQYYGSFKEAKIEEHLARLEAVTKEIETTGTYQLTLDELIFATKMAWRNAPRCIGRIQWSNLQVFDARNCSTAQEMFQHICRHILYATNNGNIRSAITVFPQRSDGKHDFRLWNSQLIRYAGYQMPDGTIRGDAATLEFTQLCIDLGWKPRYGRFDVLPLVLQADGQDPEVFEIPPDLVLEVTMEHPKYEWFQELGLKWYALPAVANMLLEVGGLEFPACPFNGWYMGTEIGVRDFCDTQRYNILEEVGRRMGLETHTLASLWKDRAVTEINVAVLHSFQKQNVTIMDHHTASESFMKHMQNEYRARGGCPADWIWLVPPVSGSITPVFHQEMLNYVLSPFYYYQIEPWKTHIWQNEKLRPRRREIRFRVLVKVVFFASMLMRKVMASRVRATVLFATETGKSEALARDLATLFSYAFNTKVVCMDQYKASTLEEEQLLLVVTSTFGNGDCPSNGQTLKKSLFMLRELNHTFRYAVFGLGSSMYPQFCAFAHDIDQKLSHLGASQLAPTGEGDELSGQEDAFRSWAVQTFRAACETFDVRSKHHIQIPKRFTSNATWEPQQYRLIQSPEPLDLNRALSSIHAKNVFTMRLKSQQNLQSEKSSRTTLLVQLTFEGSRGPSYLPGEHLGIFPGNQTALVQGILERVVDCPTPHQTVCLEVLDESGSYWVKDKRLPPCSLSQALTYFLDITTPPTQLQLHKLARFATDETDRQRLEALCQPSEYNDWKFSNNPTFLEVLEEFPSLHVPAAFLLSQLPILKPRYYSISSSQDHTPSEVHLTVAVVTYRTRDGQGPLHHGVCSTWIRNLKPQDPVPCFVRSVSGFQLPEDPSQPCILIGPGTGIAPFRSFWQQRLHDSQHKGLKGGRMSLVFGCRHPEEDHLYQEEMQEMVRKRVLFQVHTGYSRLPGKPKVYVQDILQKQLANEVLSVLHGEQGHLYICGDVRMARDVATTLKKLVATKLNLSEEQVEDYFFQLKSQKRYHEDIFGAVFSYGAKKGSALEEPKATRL
Procedure, shortened: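 Murine iNOS inhibition was measured against L-arginine as substrate in a hemoglobin capture assay at 30 °C, without calcium or calmodulin. The mix held NADPH, 0.125 mg/mL ferrous hemoglobin-A₀ and H₄B in 100 mM HEPES (pH 7.5). Enzyme addition initiated the reaction, and NO-mediated oxidation was monitored at 401 nm.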

[5] = target: Nitric oxide synthase 1 (Rattus norvegicus) (UniProt P29476); experiment: Inhibition of rat nNOS assessed as nitric oxide-mediated oxidation of haemoglobin-A0 at 300 uM using L-arginine by haemoglobin capture assay; procedure, shortened: as §1
Chain of Nitric oxide synthase 1 (Rattus norvegicus) (P29476 whole entry): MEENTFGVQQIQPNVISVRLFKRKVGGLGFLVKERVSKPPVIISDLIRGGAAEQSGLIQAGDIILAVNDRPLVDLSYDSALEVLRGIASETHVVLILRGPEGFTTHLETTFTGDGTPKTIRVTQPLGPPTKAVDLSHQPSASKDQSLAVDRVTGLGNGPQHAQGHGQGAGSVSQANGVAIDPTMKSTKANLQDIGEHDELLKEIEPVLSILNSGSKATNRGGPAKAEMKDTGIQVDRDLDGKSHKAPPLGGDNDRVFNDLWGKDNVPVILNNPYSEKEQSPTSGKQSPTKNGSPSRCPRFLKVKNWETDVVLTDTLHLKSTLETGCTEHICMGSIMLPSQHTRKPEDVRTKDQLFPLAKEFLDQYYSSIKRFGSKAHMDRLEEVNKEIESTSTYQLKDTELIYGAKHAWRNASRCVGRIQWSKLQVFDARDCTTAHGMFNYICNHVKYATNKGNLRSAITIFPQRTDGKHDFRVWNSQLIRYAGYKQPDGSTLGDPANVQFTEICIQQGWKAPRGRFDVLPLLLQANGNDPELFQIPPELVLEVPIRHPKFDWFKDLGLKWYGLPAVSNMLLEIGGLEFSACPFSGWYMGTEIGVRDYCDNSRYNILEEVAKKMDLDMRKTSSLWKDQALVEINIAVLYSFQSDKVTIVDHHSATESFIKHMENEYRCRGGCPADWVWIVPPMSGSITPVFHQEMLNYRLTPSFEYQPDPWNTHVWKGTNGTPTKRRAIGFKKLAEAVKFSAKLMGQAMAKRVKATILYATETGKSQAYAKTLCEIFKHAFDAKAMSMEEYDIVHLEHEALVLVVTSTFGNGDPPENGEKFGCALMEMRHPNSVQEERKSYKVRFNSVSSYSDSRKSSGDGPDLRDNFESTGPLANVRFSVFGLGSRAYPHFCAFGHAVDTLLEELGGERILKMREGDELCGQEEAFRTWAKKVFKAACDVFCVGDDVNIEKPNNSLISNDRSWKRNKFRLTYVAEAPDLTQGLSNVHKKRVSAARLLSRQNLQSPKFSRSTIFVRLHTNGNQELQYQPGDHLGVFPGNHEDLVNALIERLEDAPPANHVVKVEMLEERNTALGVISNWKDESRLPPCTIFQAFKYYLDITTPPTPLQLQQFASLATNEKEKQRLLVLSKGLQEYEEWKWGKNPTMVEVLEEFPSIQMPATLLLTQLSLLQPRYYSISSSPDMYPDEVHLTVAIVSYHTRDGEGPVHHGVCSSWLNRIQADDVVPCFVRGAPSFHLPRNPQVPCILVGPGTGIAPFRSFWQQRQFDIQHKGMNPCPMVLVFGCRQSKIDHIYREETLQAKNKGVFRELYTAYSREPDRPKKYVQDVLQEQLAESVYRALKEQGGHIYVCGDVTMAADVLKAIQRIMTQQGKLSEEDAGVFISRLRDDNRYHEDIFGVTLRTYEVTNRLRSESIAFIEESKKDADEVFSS

Compound: N=C(N)NC[C@H]1C[C@H]1[C@H](N)C(=O)O
- Ratio [1]: 3.6
- Ratio [2]: 2.3

Compound: N=C(N)NC[C@H]1C[C@H]1[C@@H](N)C(=O)O
- inhibition [3]: 27%
- inhibition [4]: 14%
- inhibition [5]: 30%

Compound: N=C(N)NC[C@@H]1C[C@@H]1[C@H](N)C(=O)O
- inhibition [3]: 16%
- inhibition [4]: 22%
- inhibition [5]: 30%

Compound: N=C(N)NC[C@H]1C[C@@H]1[C@H](N)C(=O)O
- Ratio [1]: 5.6
- Ratio [2]: 2.6

Compound: N=C(N)NC[C@H]1C[C@@H]1[C@@H](N)C(=O)O
- inhibition [3]: 23%
- inhibition [4]: 19%
- inhibition [5]: 5%

Compound: N=C(N)NC[C@@H]1C[C@@H]1[C@@H](N)C(=O)O
- inhibition [3]: 4%
- inhibition [4]: 24%
- inhibition [5]: 10%

Compound: N=C(N)NCCC[C@H](N)C(=O)O
- Ratio [1]: 8.6
- Ratio [2]: 3.5

Compound: N=C(N)NC[C@@H]1C[C@H]1[C@@H](N)C(=O)O
- inhibition [3]: 4%
- inhibition [4]: 19%
- inhibition [5]: 13%

Compound: N=C(N)NC[C@@H]1C[C@H]1[C@H](N)C(=O)O
- inhibition [3]: 45%
- inhibition [4]: 26%
- inhibition [5]: 16%

From ChEMBL document CHEMBL1828615, “Synthesis of a series of 3,4-methanoarginines as side-chain conformationally restricted analogues of arginine” (Bioorg Med Chem, 2011)
